Each structure is given as a SMILES string. Converted amounts (≈) assume the structure as drawn. The source made the active and inactive calls. The calls are words filed in the database; no cut-off is given here.

Type in all cases: functional
For assay [1], the system named is Radical scavenging activity. The experiment in a line: Antioxidant activity assessed as DPPH radical scavenging activity in chloroform solution at 100 ug/mL.
The test system of assay [2] is Radical scavenging activity. The experiment in a line: Antioxidant activity assessed as DPPH radical scavenging activity in chloroform solution at 25 ug/mL.
For assay [3], the system named is Radical scavenging activity. The experiment in a line: Antioxidant activity assessed as DPPH radical scavenging activity in chloroform solution at 50 ug/mL.
In assay [4] the test system is Radical scavenging activity. As to the kind of experiment: Antioxidant activity assessed as DPPH radical scavenging activity in chloroform solution at 10 ug/mL. (In general: DPPH is a stable violet radical that fades when it is reduced.)
For assay [5], the system named is Radical scavenging activity. The experiment in a line: Antioxidant activity assessed as DPPH radical scavenging activity in ethanol solution at 50 ug/mL. The method, boiled down: (§1)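 Compound dissolved in ethanol, then ethanolic DPPH added. Incubated 30 min in the dark. DPPH decrease read as absorbance at 517 nm against an ethanol blank, with ascorbic acid as reference. % activity = [(A0 − Ai)/A0] × 100, where A0 is absorbance without compound and Ai with compound. IC50 taken from activity across concentrations.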

Assay [6] deals with Radical scavenging activity. As to the kind of experiment: Antioxidant activity assessed as DPPH radical scavenging activity in ethanol solution at 100 ug/mL. Put shortly:
as §1

Assay [7] deals with Radical scavenging activity. As to the kind of experiment: Antioxidant activity assessed as DPPH radical scavenging activity in chloroform solution at 5 ug/mL.
Assay [8] deals with Radical scavenging activity. As to the kind of experiment: Antioxidant activity assessed as DPPH radical scavenging activity in ethanol solution at 25 ug/mL. Put shortly:
as §1

Assay [9] has as its system Radical scavenging activity. The experiment in a line: Antioxidant activity assessed as DPPH radical scavenging activity in ethanol solution at 5 ug/mL. The method, boiled down: as §1
Assay [10] concerns Radical scavenging activity. As to the kind of experiment: Antioxidant activity assessed as DPPH radical scavenging activity in ethanol solution at 10 ug/mL. The method, boiled down: as §1
Assay [11] is described as follows: Antioxidant activity assessed as ABTS radical scavenging activity at 5 ug/mL. Put shortly: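 ABTS radical cation solution diluted in ethanol to an absorbance of 0.7–0.9 at 734 nm, 30 °C. Equal volume added to ethanolic compound solution (5 µg/mL). Absorbance read after 1 min and converted to percent inhibition.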
The test system of assay [12] is Radical scavenging activity. The experiment in a line: Antioxidant activity assessed as DPPH radical scavenging activity in chloroform solution.
Assay [13] concerns Radical scavenging activity. The experiment in a line: Antioxidant activity assessed as DPPH radical scavenging activity in ethanol solution. The method, boiled down:
as §1

In general, IC50 refers to the concentration at which inhibition is half-maximal. On to `Cc1cc(O)c(C(C)C)cc1/N=C/c1ccccc1O`, for which the Activity in assay [1] was 91%; in [2], 70.6%; in assay [3] it was 88.1%; in assay [4], 47.1%; in [5] it was 82%; in assay [6], 88.3%. For the same compound, the Activity is 23.9% in assay [7], 70.7% in [8], 29.2% in assay [9] and 49.3% in [10]. Also, the outcome in assay [11] was Active. Also, the IC50 in assay [12] came to 14.77 µg/mL (≈ 54.8 µM); in assay [13] it was 11.79 µg/mL (≈ 43.8 µM).

As to `Cc1cc(O)c(C(C)C)cc1/N=C/c1cc(Br)c(O)c(Br)c1`, the Activity in assay [1] stood at 90.1%; in assay [2] it was 69.2%; in [3], 77.4%; in assay [4], 46.1%; in [5] it was 92.3%; in [6] it was 95.2%. In addition, the Activity in [7] was 25.2%; in [8], 78.7%; in [9], 24.1%; in assay [10], 51.8%. Further, the outcome in assay [11] was Active. The IC50 in assay [12] was found to be 17.98 µg/mL (≈ 42.1 µM); in [13], 8.33 µg/mL (≈ 19.5 µM).

Regarding `COc1cc(/C=N/c2cc(C(C)C)c(O)cc2C)cc(OC)c1`, the Activity in assay [1] came out at 89.1%; in [2], 59.5%; in assay [3], 84.2%; in [4], 37%; in [5] it was 71.5%; in [6], 78.4%. For the same compound, the Activity in [7] came to 21.8%; in [8], 62.9%; in assay [9], 24.5%; in [10] it was 40.4%. Further, in assay [11], the outcome was Active. Moreover, the half-maximal inhibitory concentration (IC50) worked out at 25.47 µg/mL (≈ 81.3 µM) in assay [12] and 26.71 µg/mL (≈ 85.2 µM) in [13].

Consider `Cc1cc(/N=C/c2ccccc2O)c(C(C)C)cc1O`, for which the Activity in assay [1] was found to be 90.4%; in assay [2], 65.1%; in assay [3], 86.1%; in [4] it was 40.8%; in [5], 79.9%; in assay [6] it was 89.3%. For the same compound, the Activity in assay [7] was found to be 32.6%; in [8], 70.6%; in [9], 33%; in assay [10] it was 46.8%. In assay [11], the result was Active. Further, the half-inhibitory concentration (IC50) amounted to 16.09 µg/mL (≈ 59.7 µM) in [12] and 11.61 µg/mL (≈ 43.1 µM) in [13].

On to `Cc1cc(O)c(C(C)C)cc1/N=C/c1cc(Br)cc(Br)c1O`, for which the Activity worked out at 85.3% in assay [1]; 68.3% in assay [2]; 78.1% in assay [3]; 45.1% in assay [4]; 85.9% in assay [5]; 88.7% in assay [6]. The Activity in assay [7] is 24.3%; in assay [8] it was 75.9%; in assay [9], 26.8%; in assay [10], 44.2%. For the same compound, in [11], the result was Active. In addition, the IC50 came out at 19.19 µg/mL (≈ 44.9 µM) in assay [12] and 12.76 µg/mL (≈ 29.9 µM) in assay [13].

In the case of `COc1ccc(/C=N/c2cc(C)c(O)cc2C(C)C)cc1OC`, the Activity in assay [1] amounted to 89.8%; in assay [2], 64.2%; in [3] it was 82.3%; in assay [4], 43%; in assay [5], 75.5%; in assay [6], 87.8%. For the same compound, the Activity in assay [7] stood at 25.4%; in [8], 67.5%; in assay [9], 29.1%; in assay [10], 44.1%. Also, the result in assay [11] was Active. The half-inhibitory concentration (IC50) stood at 20.1 µg/mL (≈ 64.1 µM) in assay [12] and 18.12 µg/mL (≈ 57.8 µM) in assay [13].

With `Cc1cc(/N=C/c2cc(Br)c(O)c(Br)c2)c(C(C)C)cc1O`, the Activity turned out to be 91.3% in [1]; 69% in assay [2]; 85.8% in [3]; 45.4% in assay [4]; 88.2% in [5]; 95.2% in assay [6]. The Activity in assay [7] worked out at 31.7%; in assay [8] it was 74.6%; in [9] it was 33.3%; in assay [10], 47.6%. Also, the result in [11] was Active. The IC50 is 12.6 µg/mL (≈ 29.5 µM) in assay [12] and 7.85 µg/mL (≈ 18.4 µM) in assay [13].

For `COc1cc(/C=N/c2cc(C)c(O)cc2C(C)C)cc(OC)c1OC`, the Activity in [1] was determined as 88%; in assay [2], 64.2%; in assay [3] it was 75.7%; in assay [4], 41.8%; in [5], 76.5%; in assay [6], 87.4%. Besides, the Activity in assay [7] came out at 19.7%; in [8], 66.1%; in assay [9], 26.4%; in [10] it was 45.7%. In assay [11], the outcome was Active. Moreover, the half-maximal inhibitory concentration (IC50) in assay [12] came out at 25.2 µg/mL (≈ 73.4 µM); in [13] it was 19.05 µg/mL (≈ 55.5 µM).

On to `COc1ccc(/C=N/c2cc(C(C)(C)C)c(O)cc2C)cc1OC`, for which the Activity in assay [1] was 87.1%; in assay [2] it was 72%; in [3], 82.1%; in assay [4], 35.3%; in assay [5], 81.9%; in assay [6], 90%. Besides, the Activity in assay [7] was determined as 22.6%; in assay [8], 62.2%; in assay [9], 27.4%; in assay [10], 49%. Moreover, in assay [11], the result was Active. For the same compound, the IC50 in assay [12] was 22.05 µg/mL (≈ 67.3 µM); in assay [13], 17.03 µg/mL (≈ 52 µM).

On to `Cc1cc(O)c(C(C)C)cc1/N=C/c1cccnc1`, for which the Activity is 68.2% in assay [5]; 79% in assay [6]; 48% in assay [8]; 16.5% in assay [9]; 38.9% in assay [10]. Further, in assay [13], the concentration for half-maximal inhibition (IC50) is 37.8 µg/mL (≈ 149 µM).

Consider `Cc1cc(O)c(C(C)(C)C)cc1/N=C/c1ccc(Br)cc1`, for which the Activity turned out to be 74.2% in [5]; 81.1% in assay [6]; 59.4% in assay [8]; 32.8% in [9]; 43.9% in [10]. In addition, the IC50 in assay [13] amounted to 20.36 µg/mL (≈ 58.8 µM).

Consider `Cc1cc(O)c(C(C)C)cc1/N=C/c1ccc([N+](=O)[O-])cc1`, for which the Activity in assay [5] was determined as 50.9%; in assay [6], 65.3%; in [8] it was 36.2%; in assay [9] it was 10.3%; in [10], 17.6%. Further, the 50% inhibitory concentration (IC50) in assay [13] came to 63.03 µg/mL (≈ 211 µM).

In the case of `Cc1cc(O)c(C(C)(C)C)cc1/N=C/c1ccc(C(C)C)cc1`, the Activity amounted to 74% in assay [5]; 86.4% in assay [6]; 64% in [8]; 28.7% in [9]; 45.9% in assay [10]. In assay [13], the IC50 is 19.42 µg/mL (≈ 62.8 µM).

As to `CCCc1ccc(/C=N/c2cc(C(C)(C)C)c(O)cc2C)cc1`, the Activity in assay [5] amounted to 70.8%; in assay [6], 84%; in assay [8], 62.9%; in assay [9], 28.6%; in [10] it was 45.8%. Also, in assay [13], the IC50 was 21.12 µg/mL (≈ 68.2 µM).

On to `Cc1cc(/N=C/c2ccc(C(C)C)cc2)c(C(C)C)cc1O`, for which the Activity in [5] turned out to be 72.4%; in assay [6] it was 78%; in assay [8], 61.7%; in [9] it was 25.8%; in assay [10] it was 49.5%. The IC50 in [13] worked out at 21.08 µg/mL (≈ 71.4 µM).

Turning to `Cc1ccc(C(C)(C)C)c(O)c1`, the Activity in assay [5] is 19.6%; in assay [6] it was 28.6%; in assay [8], 11.3%; in assay [9] it was 3.29%; in assay [10] it was 4.69%. The concentration for half-maximal inhibition (IC50) in assay [13] was found to be 173.95 µg/mL (≈ 1060 µM).

Take `Cc1cc(/N=C/c2ccccc2)c(C(C)C)cc1O`: the Activity in [5] was determined as 75%; in assay [6] it was 82.5%; in assay [8], 63.1%; in assay [9], 24.6%; in assay [10] it was 45.4%. Besides, the IC50 in assay [13] is 22.26 µg/mL (≈ 87.9 µM).

As for `Cc1cc(O)c(C(C)(C)C)cc1/N=C/c1ccccn1`, the Activity in [5] amounted to 80.7%; in assay [6], 91.7%; in [8], 61%; in [9], 22.4%; in assay [10] it was 44.7%. The IC50 in assay [13] stood at 22.27 µg/mL (≈ 83 µM).

Regarding `CCc1ccc(/C=N/c2cc(C)c(O)cc2C(C)C)cc1`, the Activity in [5] stood at 75.2%; in [6], 82.3%; in assay [8] it was 61.3%; in assay [9] it was 23.4%; in assay [10], 42.1%. The concentration for half-maximal inhibition (IC50) in assay [13] was 25.34 µg/mL (≈ 90.1 µM).

With `CCCc1ccc(/C=N/c2cc(C(C)C)c(O)cc2C)cc1`, the Activity in [5] turned out to be 69.2%; in [6], 72.5%; in assay [8], 65.5%; in [9] it was 25.1%; in assay [10], 50.7%. In addition, the half-inhibitory concentration (IC50) in assay [13] stood at 20.16 µg/mL (≈ 68.2 µM).
